Experimental findings from ChEMBL document CHEMBL6071149, “Synthesis and photo-induced anticancer activity of new 2-phenylethenyl-1H-benzo[e]indole dyes” (Eur J Med Chem, 2024) are described below.

SMILES strings stand for the structures. Activity calls are given as the source filed them. The rule behind the calls is not given here. Some results are limits rather than exact numbers.

For series [1], the system named is ARN-8 cell. Put plainly: Induction of ROS production in human ARN-8 cells-derived from human A375 cells upto 4 uM treated for 4 hrs under dark condition by CM-H2DCFA probe based analysis. The format is functional. The procedure, abridged:
(§1)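 Cells loaded next day with 5 µM CM-H₂DCFDA for 30 min, then placed in prewarmed PBS with 5 mM glucose. Compound exposure 4 h, followed by 414 nm irradiation at 5 or 10 J/cm²; dark samples run in parallel. Fluorescence read immediately at 492/530 nm. NAC (5 mM) pretreatment for 10 min gave negative controls. RFU normalised to untreated dark control.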

Series [2] relates to G-361. Put plainly: Induction of apoptosis in human G361 cells assessed as decrease in Bcl-2 level upto 4 uM pretreated for 4 hrs followed by light irradiation of 10 J/cm2 at 414 nm measured after 20 hrs by Western blot analysis. The format is functional, cell-based. The conditions noted are these: time 24.0 hrs. The method in brief: (§2)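 Compound exposure 4 h, then 414 nm irradiation, then 20 h further incubation. Lysates made in RIPA buffer, separated by SDS-PAGE and blotted to nitrocellulose. Primary antibodies in TBS with 4 % BSA and 0.1 % Tween 20, incubated overnight. Peroxidase secondary antibody with chemiluminescent detection. GAPDH served as loading control.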
For orientation: A western blot detects proteins with antibodies after separation by electrophoresis.

Series [3] deals with G-361. Put plainly: Cytotoxicity against human G361 cells pretreated for 4 hrs followed by light irradiation of 10 J/cm2 at 414 nm measured after 20 hrs by MTT assay. The format is functional, cell-based. The settings on record: G-361, light or radiation study. The method in brief:
(§3)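 Cells grown in phenol red-free DMEM with 10 % FBS, penicillin/streptomycin, 37 °C, 5 % CO₂. Compound added 24 h after plating and incubated 4 h. Irradiated cells received 414 nm LED light at 20 mW/cm², 10 J/cm², then were incubated 20 h or 68 h more. Dark plates were run in parallel without irradiation. MTT was added for 4 h, formazan dissolved in 10 % SDS, absorbance read at 570 nm. EC50 ± SD.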

For series [4], the system named is ARN-8 cell. Put plainly: Induction of cell cycle arrest in human ARN-8 cells-derived from human A375 cells transfected with p53-responsive beta-galactosidase assessed as increase in p53 activation upto 4 uM pretreated for 4 hrs followed by light irradiation of 10 J/cm2 at 414 nm measured after 20 hrs by fluorescence based assay. The format is functional. The conditions noted are these: time 24.0 hrs. The method in brief: (§4)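 ARN8 cells stably carrying the p53-responsive pRGΔfoslacZ reporter. Increasing compound concentrations for 4 h, then 414 nm irradiation at 2.5, 5, 7.5 or 10 J/cm², then 20 h further incubation. Cells lysed in 0.3 % Triton X-100. After 10 min, 4-methylumbelliferyl β-D-galactopyranoside added at a final 80 µM for 1 h. Fluorescence read at […].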

Series [5] is described as follows: Selectivity ratio of EC50 for human G361 cells under dark condition measured after 72 hrs by MTT assay to EC50 for human G361 cells pretreated for 4 hrs followed by light irradiation of 10 J/cm2 at 414 nm measured after 68 hrs by MTT assay. Type of series: functional. The method in brief:
(§5)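 Ratio of dark EC50 to EC50 after 414 nm irradiation (10 J/cm²). MTT read-out; compound exposure 4 h before irradiation. Each dark value is paired with the matching post-irradiation incubation (20 h or 68 h).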
On the technique in general: Formazan colour is commonly taken as a measure of viable cells.

The subject of series [6] is G-361. Put plainly: Induction of DNA fragmentation in human G361 cells at 0.5 uM pretreated with compound followed by light irradiation of 10 J/cm2 at 414 nm by Comet assay. The format is functional, cell-based. The method in brief:
(§6)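 G361 cells exposed at 0.5 µM and irradiated at indicated 414 nm doses. Cells trypsinized and embedded in 1 % LMP agarose on slides, lysed 1 h in buffer with 1 % Triton X. Cold electrophoresis solution for 40 min, then electrophoresis at 20 V, 350 mA for 20 min. Neutralised twice for 10 min, stained with SYBR Green 15 min. Percent DNA in comet head and tail scored.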

For series [7], the system named is G-361. Put plainly: Induction of apoptosis in human G361 cells assessed as increase in cleaved pro-caspase-9 level upto 4 uM pretreated for 4 hrs followed by light irradiation of 10 J/cm2 at 414 nm measured after 20 hrs by Western blot analysis. Type of series: functional, cell-based. The settings on record: time 24.0 hrs. The method in brief:
as §2

Series [8] has as its system G-361. Kind of series: Induction of ROS production in human G361 cells assessed as increase in hydroxyl radical production upto 4 uM pretreated for 4 hrs followed by replacement of medium containing probe without compound for 30 mins and subsequent light irradiation of 5 to 10 J/cm2 measured immediately by DHR-123 probe based analysis. The format is functional, cell-based. The method in brief:
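Compound exposure 4 h, then medium replaced with PBS containing 5 µM DHR123 probe for 30 min. Probe removed, cells in PBS irradiated at 5 or 10 J/cm², dark samples in parallel. Fluorescence read immediately at 490/525 nm.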

Series [9] relates to G-361. Kind of series: Induction of DNA fragmentation in human G361 cells at 0.5 uM by Comet assay. The format is functional, cell-based. The method in brief:
as §6

Series [10] relates to ARN-8 cell. Put plainly: Downregulation of p53 level in human ARN-8 cells-derived from human A375 cells transfected with p53-responsive beta-galactosidase at higher concentration pretreated for 4 hrs followed by light irradiation of 10 J/cm2 at 414 nm measured after 20 hrs by fluorescence based assay. Type of series: functional. The settings on record: time 24.0 hrs. The procedure, abridged: as §4

The subject of series [11] is ARN-8 cell. Put plainly: Induction of apoptosis in human ARN-8 cells-derived from human A375 cells assessed as increase in cleaved pro-caspase-9 level upto 4 uM pretreated for 4 hrs followed by light irradiation of 10 J/cm2 at 414 nm measured after 20 hrs by Western blot analysis. The format is functional, cell-based. The settings on record: time 24.0 hrs. The method in brief: as §2

Series [12] is described as follows: Cytotoxicity against human BJ cells under dark condition measured after 72 hrs by MTT assay. The format is toxicity, cell-based. The method in brief: as §3
The test system of series [13] is G-361. Put plainly: Induction of cell cycle arrest in human G361 cells assessed as increase in cell population at sub-G1 phase at 0.5 to 1 uM pretreated for 4 hrs followed by light irradiation of upto 10 J/cm2 at 414 nm measured after 20 hrs by flow cytometry. Type of series: functional, cell-based. The conditions noted are these: dose 0.5-1 µM, time 24.0 hrs. The method in brief: (§7)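 Compound exposure 4 h (0.5 or 1 µM), then irradiation at increasing blue-light doses, then 20 h further incubation. Cells stained with propidium iodide; DNA content measured by flow cytometry with a 488 nm laser. Cell-cycle and subG1 distributions analysed.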
(In general: Flow cytometry measures light scatter and fluorescence of single cells or particles in a stream.)

A short description of series [14]: Selectivity ratio of EC50 for human G361 cells under dark condition measured after 24 hrs by MTT assay to EC50 for human G361 cells pretreated for 4 hrs followed by light irradiation of 10 J/cm2 at 414 nm measured after 20 hrs by MTT assay. The format is functional. The procedure, abridged:
as §5

A short description of series [15]: Cytotoxicity against ARN-8 cells-derived from human A375 cells pretreated for 4 hrs followed by light irradiation of 10 J/cm2 at 414 nm measured after 20 hrs by MTT assay. The settings on record: ARN-8 cell, light or radiation study. Type of series: functional, cell-based. The method in brief:
as §3

The test system of series [16] is ARN-8 cell. Kind of series: Induction of ROS production in human ARN-8 cells-derived from human A375 cells upto 4 uM pretreated for 4 hrs followed by light irradiation of 5 to 10 J/cm2 measured immediately in presence of N-acetylcysteine by CM-H2DCFA probe based analysis. Type of series: functional. The procedure, abridged: as §1
Series [17] has as its system G-361. Kind of series: Induction of ROS production in human G361 cells upto 4 uM treated for 4 hrs under dark condition by CM-H2DCFA probe based analysis. Type of series: functional, cell-based. The method in brief:
as §1

For series [18], the system named is ARN-8 cell. Put plainly: Induction of oxidative stress in human ARN-8 cells-derived from human A375 cells assessed as increase in HO-1 level upto 4 uM under dark condition by immunoblot analysis. The format is functional, cell-based.
Series [19] has as its system ARN-8 cell. Kind of series: Induction of cell cycle arrest in human ARN-8 cells-derived from human A375 cells assessed as cell accumulation at G2/M phase at 0.5 to 1 uM pretreated for 4 hrs followed by light irradiation of upto 10 J/cm2 at 414 nm measured after 20 hrs by flow cytometry. Type of series: functional, cell-based. The conditions noted are these: dose 0.5-1 µM, time 24.0 hrs. The procedure, abridged: as §7

As for `COc1ccc(/C=C/C2=Nc3ccc4ccccc4c3C2(C)C)cc1[N+](=O)[O-]`, the outcome in series [1], in series [9], in [16] and in series [17] was inactive. The outcome in series [2], in [4], in series [6], in [7], in [8] and in series [10] was Active. In addition, the outcome in series [11], in series [13], in series [18] and in series [19] was Active. Besides, the EC50 – broadly, the concentration needed to bring the measured effect to its halfway point – in series [3] is 0.6 µM; in series [15] it was 0.5 µM. The “Ratio EC50” value in [5] is recorded as >28; in [14], “>=15”. In series [12], this compound showed an EC50 at 72 h of 8.3 µM.
